Experimental data reported in ChEMBL document CHEMBL1154639, “Application of Huisgen (3+2) cycloaddition reaction: synthesis of 1-(2,3-dihydrobenzofuran-2-yl-methyl [1,2,3]-triazoles and their antitubercular evaluations” (2010).
In brackets after ≈: the same amount, converted by molar mass.

These molecules were tested on Mycobacterium tuberculosis (assay: Antitubercular activity against Mycobacterium tuberculosis H37Rv after 30 days by agar microdilution method).
Format: functional
Summary of the method: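 M. tuberculosis H37Rv grown on L-J medium, harvested into 0.85% saline with 0.05% Tween-80. Compounds from a 1 mg/mL DMSO stock, two-fold dilutions in Middlebrook 7H10 agar slants with OADC. Slants preincubated 24 h at 37 °C, then streaked with 5 × 10^4 bacilli per tube and held at 37 °C. Growth read at 30 days against drug-free controls; MIC determined.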
With `OCCc1cn(CC2Cc3c(ccc4ccccc34)O2)nn1` (stereo not given) the MIC was greater than 12.5 µg/mL.
With `O=Cc1ccc2c(c1)CC(Cn1cc(Cc3ccccc3)nn1)O2` (stereo not given) the MIC was greater than 12.5 µg/mL.
For `Cc1ccc(C)c2c1CC(CN=[N+]=[N-])O2` (stereo not given), the MIC was greater than 12.5 µg/mL.
For `CCCCCC(O)c1cn(CC2Cc3c(C)ccc(C)c3O2)nn1` (stereo not given), the MIC was greater than 12.5 µg/mL.
Molecule `CCCCCCc1cn(CC2Cc3cc(C#N)ccc3O2)nn1` (stereo not given) has an MIC greater than 12.5 µg/mL.
Molecule `[N-]=[N+]=NCC1Cc2c(ccc3ccccc23)O1` (stereo not given) has an MIC of 3.12 µg/mL (≈ 13.9 µM).
In the case of `N#Cc1ccc2c(c1)CC(CN=[N+]=[N-])O2` (stereo not given), the MIC is reported as greater than 12.5 µg/mL.
Molecule `N#Cc1ccc2c(c1)CC(Cn1cc(CO)nn1)O2` (stereo not given) has an MIC greater than 25 µg/mL.
With `c1ccc(-c2cn(CC3Cc4c(ccc5ccccc45)O3)nn2)cc1` (stereo not given) the MIC was greater than 12.5 µg/mL.
Work on `Cc1ccc(C)c2c1CC(Cn1cc(Cc3ccccc3)nn1)O2` (stereo not given) yielded an MIC greater than 12.5 µg/mL.
Work on `Cc1ccc(C)c2c1CC(Cn1cc(CCO)nn1)O2` (stereo not given) yielded an MIC greater than 12.5 µg/mL.
Molecule `N#Cc1ccc2c(c1)CC(Cn1cc(Cc3ccccc3)nn1)O2` (stereo not given) has an MIC greater than 12.5 µg/mL.
Work on `CCCCCC(O)c1cn(CC2Cc3cc(C#N)ccc3O2)nn1` (stereo not given) yielded an MIC greater than 25 µg/mL.
`Cc1ccc(C)c2c1CC(Cn1cc(CO)nn1)O2` (stereo not given) showed an MIC of 12.5 µg/mL (≈ 48.2 µM).
`CCCCCc1cn(CC2Cc3c(C)ccc(C)c3O2)nn1` (stereo not given) gave an MIC greater than 12.5 µg/mL.
`NNC(=O)c1ccncc1` [ISONIAZID] showed an MIC of 0.75 µg/mL (≈ 5.47 µM).
`CCCCCCc1cn(CC2Cc3c(C)ccc(C)c3O2)nn1` (stereo not given) showed an MIC greater than 12.5 µg/mL.
`CCCCCc1cn(CC2Cc3c(ccc4ccccc34)O2)nn1` (stereo not given) was tested, and the MIC was 12.5 µg/mL (≈ 38.9 µM).
With `CCCCCc1cn(CC2Cc3cc(C#N)ccc3O2)nn1` (stereo not given) the MIC was greater than 12.5 µg/mL.
Work on `N#Cc1ccc2c(c1)CC(Cn1cc(CCO)nn1)O2` (stereo not given) yielded an MIC greater than 12.5 µg/mL.
Molecule `CCCCCCc1cn(CC2Cc3cc(C=O)ccc3O2)nn1` (stereo not given) has an MIC of 6.25 µg/mL (≈ 19.9 µM).
Work on `c1ccc(Cc2cn(CC3Cc4c(ccc5ccccc45)O3)nn2)cc1` (stereo not given) yielded an MIC greater than 12.5 µg/mL.
With `O=Cc1ccc2c(c1)CC(Cn1cc(CO)nn1)O2` (stereo not given) the MIC was greater than 12.5 µg/mL.
`Cc1ccc(C)c2c1CC(Cn1cc(-c3ccccc3)nn1)O2` (stereo not given) gave an MIC greater than 12.5 µg/mL.
In the case of `N#Cc1ccc2c(c1)CC(Cn1cc(-c3ccccc3)nn1)O2` (stereo not given), the MIC is reported as greater than 12.5 µg/mL.
With `OCc1cn(CC2Cc3c(ccc4ccccc34)O2)nn1` (stereo not given) the MIC was greater than 12.5 µg/mL.
`CC[C@@H](CO)NCCN[C@@H](CC)CO` [ETHAMBUTOL] gave an MIC of 3.25 µg/mL (≈ 15.9 µM).
`[N-]=[N+]=NCC1Cc2cc(C=O)ccc2O1` (stereo not given) showed an MIC greater than 12.5 µg/mL.
With `CCCCCc1cn(CC2Cc3cc(C=O)ccc3O2)nn1` (stereo not given) the MIC was 12.5 µg/mL (≈ 41.8 µM).
`O=Cc1ccc2c(c1)CC(Cn1cc(-c3ccccc3)nn1)O2` (stereo not given) gave an MIC greater than 12.5 µg/mL.
